Laboratory results published in article PMC12495087 (ESMO Open, 2025).

Assay: phase I study BOS172738-01: safety and tolerability
Type: in vivo, human
Details: for patients who discontinued study treatment due to AEs: interim cut-off
Outline: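 Patients received at least one dose of oral drug given once daily in 28-day cycles. Part A escalated 10–150 mg, by accelerated titration (dose doubling) and then 3+3 Fibonacci steps; part B used 75 mg. AEs were graded by CTCAE v4.03 from first dose to 31 days after last dose. DLTs counted in cycle 1. Missing causality was scored as related and missing grade as grade 3.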

[1] = part A, all dose levels, n = 67
[2] = part B, RET gene-fusion NSCLC, 75 mg, n = 20
[3] = part B, RET gene-mutant MTC, 75 mg, n = 7

COc1cc2cc(-c3ccc(CC(=O)Nc4cc(C(C)(C)C(F)(F)F)no4)cn3)cnc2cc1OC [BOS172738]
TEAE related to BOS, any [1]: 61 (91) n (%) | TEAE related to BOS, grade ≥3 [1]: 39 (58) n (%) | patients who discontinued study treatment due to AEs (part A, % of 69 screened): 18 (26%) n (%) | Any TEAE (part B total, n = 50): 50 (100) n (%) | Any TEAE leading to BOS discontinuation (part B total, n = 50): 7 (14) n (%) | Any TEAE leading to BOS dose interruption (part B total, n = 50): 33 (66) n (%) | Any TEAE leading to BOS dose reduction (part B total, n = 50): 10 (20) n (%) | Any TEAE leading to study discontinuation (part B total, n = 50): 7 (14) n (%) | Any TEAE related to BOS leading to BOS discontinuation (part B total, n = 50): 2 (4) n (%) | Any TEAE related to BOS leading to study discontinuation (part B total, n = 50): 1 (2) n (%) | Any TEAE resulting in death (part B total, n = 50): 2 (4) n (%) | Any TEAE, grade ≥3 (part B total, n = 50): 41 (82) n (%) | Serious TEAEs related to BOS (part B total, n = 50): 2 (4) n (%) | Serious TEAEs, any (part B total, n = 50): 28 (56) n (%) | TEAE related to BOS, CTCAE grade ≥3: Anemia (part B total, n = 50): 3 (6) n (%) | TEAE related to BOS, CTCAE grade ≥3: Asthenia (part B total, n = 50): 0 n (%) | TEAE related to BOS, CTCAE grade ≥3: Blood creatinine phosphokinase increased (part B total, n = 50): 10 (20) n (%) | TEAE related to BOS, CTCAE grade ≥3: Diarrhea (part B total, n = 50): 0 n (%) | TEAE related to BOS, CTCAE grade ≥3: Hypophosphatemia (part B total, n = 50): 3 (6) n (%) | TEAE related to BOS, CTCAE grade ≥3: Lymphopenia (part B total, n = 50): 2 (4) n (%) | TEAE related to BOS, CTCAE grade ≥3: Muscular weakness (part B total, n = 50): 0 n (%) | TEAE related to BOS, CTCAE grade ≥3: Myositis (part B total, n = 50): 0 n (%) | TEAE related to BOS, CTCAE grade ≥3: Neutropenia (part B total, n = 50): 0 n (%) | TEAE related to BOS, CTCAE grade ≥3: Neutrophil count decreased (part B total, n = 50): 7 (14) n (%) | TEAE related to BOS, any (part B total, n = 50): 38 (76) n (%) | TEAE related to BOS, grade ≥3 (part B total, n = 50): 24 (48) n (%) | Any TEAE (part B, Other, 75 mg, n = 23): 23 (100) n (%) | Any TEAE leading to BOS discontinuation (part B, Other, 75 mg, n = 23): 5 (22) n (%) | Any TEAE leading to BOS dose interruption (part B, Other, 75 mg, n = 23): 11 (48) n (%) | Any TEAE leading to BOS dose reduction (part B, Other, 75 mg, n = 23): 4 (17) n (%) | Any TEAE leading to study discontinuation (part B, Other, 75 mg, n = 23): 3 (13) n (%) | Any TEAE related to BOS leading to BOS discontinuation (part B, Other, 75 mg, n = 23): 1 (4) n (%) | Any TEAE related to BOS leading to study discontinuation (part B, Other, 75 mg, n = 23): 0 n (%) | Any TEAE resulting in death (part B, Other, 75 mg, n = 23): 1 (4) n (%) | Any TEAE, grade ≥3 (part B, Other, 75 mg, n = 23): 16 (70) n (%) | Serious TEAEs related to BOS (part B, Other, 75 mg, n = 23): 1 (4) n (%) | Serious TEAEs, any (part B, Other, 75 mg, n = 23): 17 (74) n (%) | TEAE related to BOS, CTCAE grade ≥3: Anemia (part B, Other, 75 mg, n = 23): 1 (4) n (%) | TEAE related to BOS, CTCAE grade ≥3: Asthenia (part B, Other, 75 mg, n = 23): 0 n (%) | TEAE related to BOS, CTCAE grade ≥3: Blood creatinine phosphokinase increased (part B, Other, 75 mg, n = 23): 0 n (%) | TEAE related to BOS, CTCAE grade ≥3: Diarrhea (part B, Other, 75 mg, n = 23): 0 n (%) | TEAE related to BOS, CTCAE grade ≥3: Hypophosphatemia (part B, Other, 75 mg, n = 23): 1 (4) n (%) | TEAE related to BOS, CTCAE grade ≥3: Lymphopenia (part B, Other, 75 mg, n = 23): 1 (4) n (%) | TEAE related to BOS, CTCAE grade ≥3: Muscular weakness (part B, Other, 75 mg, n = 23): 0 n (%) | TEAE related to BOS, CTCAE grade ≥3: Myositis (part B, Other, 75 mg, n = 23): 0 n (%) | TEAE related to BOS, CTCAE grade ≥3: Neutropenia (part B, Other, 75 mg, n = 23): 0 n (%) | TEAE related to BOS, CTCAE grade ≥3: Neutrophil count decreased (part B, Other, 75 mg, n = 23): 1 (4) n (%) | TEAE related to BOS, any (part B, Other, 75 mg, n = 23): 11 (48) n (%) | TEAE related to BOS, grade ≥3 (part B, Other, 75 mg, n = 23): 4 (17) n (%) | Any TEAE [2]: 20 (100) n (%) | Any TEAE leading to BOS discontinuation [2]: 1 (5) n (%) | Any TEAE leading to BOS dose interruption [2]: 17 (85) n (%) | Any TEAE leading to BOS dose reduction [2]: 4 (20) n (%) | Any TEAE leading to study discontinuation [2]: 3 (15) n (%) | Any TEAE related to BOS leading to BOS discontinuation [2]: 0 n (%) | Any TEAE related to BOS leading to study discontinuation [2]: 0 n (%) | Any TEAE resulting in death [2]: 1 (5) n (%) | Any TEAE, grade ≥3 [2]: 19 (95) n (%) | Serious TEAEs related to BOS [2]: 1 (5) n (%) | Serious TEAEs, any [2]: 9 (45) n (%) | TEAE related to BOS, CTCAE grade ≥3: Anemia [2]: 2 (10) n (%) | TEAE related to BOS, CTCAE grade ≥3: Asthenia [2]: 0 n (%) | TEAE related to BOS, CTCAE grade ≥3: Blood creatinine phosphokinase increased [2]: 8 (40) n (%) | TEAE related to BOS, CTCAE grade ≥3: Diarrhea [2]: 0 n (%) | TEAE related to BOS, CTCAE grade ≥3: Hypophosphatemia [2]: 0 n (%) | TEAE related to BOS, CTCAE grade ≥3: Lymphopenia [2]: 1 (5) n (%) | TEAE related to BOS, CTCAE grade ≥3: Muscular weakness [2]: 0 n (%) | TEAE related to BOS, CTCAE grade ≥3: Myositis [2]: 0 n (%) | TEAE related to BOS, CTCAE grade ≥3: Neutropenia [2]: 0 n (%) | TEAE related to BOS, CTCAE grade ≥3: Neutrophil count decreased [2]: 5 (25) n (%) | TEAE related to BOS, any [2]: 20 (100) n (%) | TEAE related to BOS, grade ≥3 [2]: 14 (70) n (%) | Any TEAE [3]: 7 (100) n (%) | Any TEAE leading to BOS discontinuation [3]: 1 (14) n (%) | Any TEAE leading to BOS dose interruption [3]: 5 (71) n (%) | Any TEAE leading to BOS dose reduction [3]: 2 (29) n (%) | Any TEAE leading to study discontinuation [3]: 1 (14) n (%) | Any TEAE related to BOS leading to BOS discontinuation [3]: 1 (14) n (%) | Any TEAE related to BOS leading to study discontinuation [3]: 1 (14) n (%) | Any TEAE resulting in death [3]: 0 n (%) | Any TEAE, grade ≥3 [3]: 6 (86) n (%) | Serious TEAEs related to BOS [3]: 0 n (%) | Serious TEAEs, any [3]: 2 (29) n (%) | TEAE related to BOS, CTCAE grade ≥3: Anemia [3]: 0 n (%) | TEAE related to BOS, CTCAE grade ≥3: Asthenia [3]: 0 n (%) | TEAE related to BOS, CTCAE grade ≥3: Blood creatinine phosphokinase increased [3]: 2 (29) n (%) | TEAE related to BOS, CTCAE grade ≥3: Diarrhea [3]: 0 n (%) | TEAE related to BOS, CTCAE grade ≥3: Hypophosphatemia [3]: 2 (29) n (%) | TEAE related to BOS, CTCAE grade ≥3: Lymphopenia [3]: 0 n (%) | TEAE related to BOS, CTCAE grade ≥3: Muscular weakness [3]: 0 n (%) | TEAE related to BOS, CTCAE grade ≥3: Myositis [3]: 0 n (%) | TEAE related to BOS, CTCAE grade ≥3: Neutropenia [3]: 0 n (%) | TEAE related to BOS, CTCAE grade ≥3: Neutrophil count decreased [3]: 1 (14) n (%) | TEAE related to BOS, any [3]: 7 (100) n (%) | TEAE related to BOS, grade ≥3 [3]: 6 (86) n (%) | patients who discontinued study treatment due to AEs (part B, % of 54 screened): 7 (13%) n (%) | BOS172738-related TEAEs (parts A and B, final cut-off): 85% | BOS172738-related TEAEs, grade ≥3 (parts A and B, final cut-off): 54% | BOS172738-related grade ≥3 anemia (parts A and B, final cut-off): 9% | BOS172738-related grade ≥3 blood creatine phosphokinase increased (parts A and B, final cut-off): 25% | BOS172738-related grade ≥3 neutrophil count decreased (parts A and B, final cut-off): 10% | patients with at least one TEAE (parts A and B, final data cut-off): 100% | elevated blood creatine phosphokinase leading to dose interruption (pooled data): 28% | elevated blood creatine phosphokinase leading to dose reduction (pooled data): 17% | elevated blood creatine phosphokinase leading to treatment discontinuation (pooled data): 2%
